Results: ChEMBL document CHEMBL4033800, “Further Developments of the Phenyl-Pyrrolyl Pentane Series of Nonsteroidal Vitamin D Receptor Modulators as Anticancer Agents” (J Med Chem, 2018)
pIC50: −log10 of the molar value. Calls of active or inactive are those of the source. No cut-off for these calls is given here.

Assays:
MCF7 [1] = test: Induction of apoptosis in human MCF7 cells assessed as early apoptotic cells at 1 uM after 24 hrs by Annexin V-FITC/propidium iodide-staining based flow cytometry (reference value: 1.74%); type: functional
Mus musculus [2] = test: Toxicity in BALB/c nude mouse xenografted with human MCF7 cells assessed as change in body weight at 10 mg/kg, ip administered every other day relative to control; type: organism-based; details: in vivo
Outline: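 MCF7 cells transplanted orthotopically into the breast of athymic nude mice. Dosing at 10 mg/kg i.p. in vehicle of polyoxyethylated castor oil/ethanol/saline 1:1:18, with vehicle and saline control groups. Body weight, tumor volume and serum calcium followed.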

[3] = Drug uptake in human MCF7 cells at 1 uM after 30 mins by HPLC analysis; type: ADME, cell-based; details: mcf7, 0.5 h
Outline: (§1)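 MCF7 cells were given 1 µM compound in medium with 10% FBS for 10 or 30 min. Cells and medium were extracted separately with chloroform/methanol (3:1, v/v) and analysed by HPLC. Mean ± SEM, n = 3.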

MCF7 [4] = test: Antitumor activity against human MCF7 cells xenografted in BALB/c nude mouse assessed as reduction in tumor cell proliferation at 10 mg/kg, ip administered every other day by Ki-67 staining based microscopic analysis; type: functional, organism-based
Outline: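 MCF7 orthotopic tumors from nude mice given 10 mg/kg i.p. were sectioned and immunostained for Ki-67. Ki-67-positive area was scored as a percentage of total nuclear area per field (n=10 fields, 400×) and normalized to the calcitriol group.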

[5] = AUC in Sprague-Dawley rat at 5 mg/kg, iv measured up to 48 hrs post administration by HPLC analysis; type: ADME, organism-based; parameters: dose 5 mg/kg, time < 48 hr, route intravenous; details: in vivo
Outline: (§2)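 Male Sprague-Dawley rats (180−220 g), 4 per group, dosed at 5 mg/kg i.v., 20 mg/kg i.p. or 20 mg/kg p.o. Parameters given as mean ± SD (n = 4).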

MCF7 [6] = test: Induction of cell cycle arrest in human MCF7 cells assessed as accumulation at S phase at 1 uM after 24 hrs by propidium iodide-staining based flow cytometry (reference value: 31.55%); type: functional
MCF7 [7] = test: Induction of apoptosis in human MCF7 cells assessed as upregulation of Bax mRNA levels at 1 uM after 24 hrs by RT-qPCR analysis; type: functional, cell-based
[8] = Half life in Sprague-Dawley rat at 5 mg/kg, iv by HPLC analysis; type: ADME, organism-based; details: in vivo; outline: as §2
MCF7 [9] = test: Induction of apoptosis in human MCF7 cells assessed as viable cells at 1 uM after 24 hrs by Annexin V-FITC/propidium iodide-staining based flow cytometry (reference value: 98.2%); type: functional; details: MCF7, 24 h, read-out: Activity
L02 = test: Antiproliferative activity against human L02 cells after 48 hrs by MTT assay; type: cell-based; details: L02, 48 h
MCF7 [10] = test: Induction of apoptosis in human MCF7 cells assessed as upregulation of Bak mRNA levels at 1 uM after 24 hrs by RT-qPCR analysis; type: functional, cell-based
[11] = molecular target: T1, Vitamin D3 receptor (Homo sapiens) (UniProt P11473); test: Transactivation of human GAL4-fused VRD expressed in HEK293 cells co-transfected with human RXRalpha/VDRE after 24 hrs by dual luciferase reporter gene assay; type: cell-based
T1 sequence (whole entry): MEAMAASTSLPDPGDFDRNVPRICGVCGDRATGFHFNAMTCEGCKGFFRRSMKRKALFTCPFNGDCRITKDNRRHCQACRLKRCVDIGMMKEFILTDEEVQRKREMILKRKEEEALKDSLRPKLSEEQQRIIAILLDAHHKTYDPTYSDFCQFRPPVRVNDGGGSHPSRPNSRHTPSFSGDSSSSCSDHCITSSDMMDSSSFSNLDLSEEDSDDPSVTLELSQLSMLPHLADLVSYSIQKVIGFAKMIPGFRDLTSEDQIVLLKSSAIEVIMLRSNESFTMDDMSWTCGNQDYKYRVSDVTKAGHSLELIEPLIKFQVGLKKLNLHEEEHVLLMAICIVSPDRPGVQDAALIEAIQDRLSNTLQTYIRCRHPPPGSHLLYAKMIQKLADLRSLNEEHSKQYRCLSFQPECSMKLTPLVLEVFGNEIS

[12] = Clearance in Sprague-Dawley rat at 20 mg/kg, po by HPLC analysis; type: ADME, organism-based; details: in vivo; outline: as §2
[13] = Drug uptake in human MCF7 cells at 1 uM after 10 mins by HPLC analysis; type: ADME, cell-based; details: mcf7, 10 min; outline: as §1
[14] = Clearance in Sprague-Dawley rat at 5 mg/kg, iv measured up to 48 hrs post administration by HPLC analysis; type: ADME, organism-based; details: in vivo; outline: as §2
[15] = Clearance in Sprague-Dawley rat at 20 mg/kg, ip by HPLC analysis; type: ADME, organism-based; details: in vivo; outline: as §2
MCF7 [16] = test: Induction of apoptosis in human MCF7 cells assessed as necrotic cells at 1 uM after 24 hrs by Annexin V-FITC/propidium iodide-staining based flow cytometry (reference value: 0.031%); type: functional
[17] = MRT in Sprague-Dawley rat at 20 mg/kg, ip by HPLC analysis; type: ADME, organism-based; details: in vivo; outline: as §2
PC-3 = test: Antiproliferative activity against human PC3 cells after 48 hrs by MTT assay; type: functional, cell-based; details: PC-3, 48 h
Caco-2 = test: Antiproliferative activity against human Caco2 cells after 48 hrs by MTT assay; type: functional, cell-based; details: Caco-2, 48 h
Mus musculus [18] = test: Hypercalcemic effect in ICR mouse at 0.5 to 5 mg/kg/day, ip administered for 7 days measured on day 8 post-dose by MTB-based assay relative to control; type: ADME, organism-based; details: in vivo, 168 h
Outline: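 Mice were dosed i.p. over a 7-day period and serum calcium was then measured. Each dose level was compared with a vehicle-treated control group (saline cited as the comparator). Data are mean ± SEM, n = 6 per group. Significance versus vehicle was reported at p < 0.05, 0.01 and 0.001.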

MCF7 [19] = test: Induction of cell cycle arrest in human MCF7 cells assessed as upregulation of p27 mRNA levels at 1 uM after 24 hrs by RT-qPCR analysis; type: functional, cell-based
Outline: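 p21 and p27 mRNA levels were measured by real-time quantitative PCR in MCF7 cells treated at 1 µM for 24 h.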

MCF7 [20] = test: Induction of cell cycle arrest in human MCF7 cells assessed as upregulation of p21 expression at 1 uM after 24 hrs by Western blot analysis; type: functional, cell-based
Outline: (§3)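 p21 and p27 protein levels were measured by Western blot in MCF7 cells treated at 1 µM for 24 h.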

MCF7 [21] = test: Induction of cell cycle arrest in human MCF7 cells assessed as upregulation of p27 expression at 1 uM after 24 hrs by Western blot analysis; type: functional, cell-based; outline: as §3
[22] = AUC in Sprague-Dawley rat at 20 mg/kg, po measured up to 48 hrs post administration by HPLC analysis; type: ADME, organism-based; parameters: time < 48 hr, dose 20 mg/kg, route oral; details: in vivo; outline: as §2
[23] = Bioavailability in Sprague-Dawley rat at 20 mg/kg, ip measured up to 48 hrs after administration by HPLC analysis; type: ADME, organism-based; details: in vivo; outline: as §2
[24] = AUC in Sprague-Dawley rat at 20 mg/kg, ip measured up to 48 hrs post administration by HPLC analysis; type: ADME, organism-based; parameters: time < 48 hr, dose 20 mg/kg, route intraperitoneal; details: in vivo; outline: as §2
MCF7 [25] = test: Induction of cell cycle arrest in human MCF7 cells assessed as accumulation at G0/G1 phase at 1 uM after 24 hrs by propidium iodide-staining based flow cytometry (reference value: 56.03%); type: functional

Row | Compound | Activity (MCF7 [1]) [%] | Activity (Mus musculus [2]) | Drug uptake [3] | Activity (MCF7 [4]) | AUC at 48 h [5] [ng·h/mL] | Activity (MCF7 [6]) [%] | Activity (MCF7 [7]) | half-life [8] [h] | viability at 1 µM (MCF7 [9]) [%] | pIC50 (L02) | Activity (MCF7 [10]) | Activity [11] | CL/F [12] [mL/min] | Drug uptake [13] | clearance [14] [mL/min] | CL/F [15] [mL/min] | Activity (MCF7 [16]) [%] | MRT [17] [h] | pIC50 (PC-3) | pIC50 (Caco-2) | further results
1 | CCn1c(C(=O)NCCCN2CCOCC2)ccc1C(CC)(CC)c1ccc(OCCC(O)(CC)CC)c(C)c1 | 9.72 | Non-Toxic | 38.2% | Active | 10400 | 22.62 | Active | 4.75 | 87.3 | 5.54 | Active | Dose-dependent effect | 21.8 | 37.9% | 8.17 | 13 | 0.2 | 17.6 | 5.80 | 5.57 | Activity (Mus musculus [18]): Non-Toxic; Activity (MCF7 [19]): Active; Activity (MCF7 [20]): Active; Activity (MCF7 [21]): Active; AUC at 48 h [22]: 15300 ng·h/mL; bioavailability [23]: 62.5%; AUC at 48 h [24]: 25900 ng·h/mL; Activity (MCF7 [25]): 70.41%
2 | CCN(CC)CCCNC(=O)c1ccc(C(CC)(CC)c2ccc(OCCC(O)(CC)CC)c(C)c2)n1CC | 9.59 | Non-Toxic | Active | Active | 25200 | 25.13 | Active | 2.97 | 85.7 | 6.43 | Active | Dose-dependent effect | 15.5 | Active | 3.5 | 11.3 | 0.23 | 9.3 | 7.40 | 7.77 | Activity (Mus musculus [18]): Non-Toxic; Activity (MCF7 [19]): Active; Activity (MCF7 [20]): Active; Activity (MCF7 [21]): Active; AUC at 48 h [22]: 21500 ng·h/mL; bioavailability [23]: 30.2%; AUC at 48 h [24]: 30500 ng·h/mL; Activity (MCF7 [25]): 70.15%
